This passage reports EC50 results from ChEMBL document CHEMBL1147384, “Cytotoxic diterpenoids from the brown alga Dilophus ligulatus” (1993).

The structures appear in SMILES notation. In brackets after ≈: the same amount, converted by molar mass. Some results are limits rather than exact numbers.

Holding throughout (format): functional
What all share (conditions): read-out: ED50 (the source's name)

One test relates to KB. Description: Cytotoxicity against human KB cells. The gist of the method:
(§1)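 Run under the lab's standard cytotoxicity protocols with mercaptopurine as the positive standard. Activity is given as ED50 in μg/ml. Cells were human nasopharynx carcinoma KB, human lung carcinoma NSCLC-N6, murine leukemia P-388, and P-388/DOX, a P-388 line expressing the multidrug-resistance (mdr) gene.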

For test [1], the system named is P388. Briefly: Cytotoxicity against mouse P388 cells. In outline: as §1
In test [2] the test system is P388. Description: Cytotoxicity against mouse doxorubicin-resistant P388 cells. In outline: as §1
Test [3] is described as follows: Cytotoxicity against human NSCLC-N6 cells. In outline: as §1

As to `CC(=O)O[C@H]1C(=O)C2C1CC/C=C(\C)CC[C@@H]2[C@H](C)CCC=C(C)C` (some centres undefined) [ISOACETYLCORIACENONE], the EC50 with KB is over 10 µg/mL; with P388 [1], 6 µg/mL (≈ 17.3 µM); with P388 [2] it was over 10 µg/mL; in test [3], 6.82 µg/mL (≈ 19.7 µM).
Take `CC(=O)OC[C@H]1/C(C=O)=C\C/C=C(\C)C[C@H](O)[C@@H]1[C@@H](C)CCC=C(C)C` [HYDROXYACETYLDICTYOLAL]: the EC50 came out at 2.1 µg/mL (≈ 5.79 µM) with KB, 3.9 µg/mL (≈ 10.8 µM) in the test with P388 [1], 9.3 µg/mL (≈ 25.7 µM) in the test on P388 [2] and 10 µg/mL (≈ 27.6 µM) in test [3].
The corresponding values for `CC(=O)O/C=C1/CC/C=C(\C)C[C@@H]2OC(=O)[C@H]1[C@H]2[C@@H](C)CCC=C(C)C` [DILOPHOLIDE] are 1.5 µg/mL (≈ 4.16 µM), 0.5 µg/mL (≈ 1.39 µM), 12 µg/mL (≈ 33.3 µM) and 3.3 µg/mL (≈ 9.15 µM).
In the same order, the values of `CC(=O)O[C@@H]1C(=O)C2C1CC/C=C(\C)CC[C@@H]2[C@H](C)CCC=C(C)C` (some centres undefined) [ACETYLCORIACENONE] are over 10 µg/mL, 4.4 µg/mL (≈ 12.7 µM), over 10 µg/mL and 5.4 µg/mL (≈ 15.6 µM).
In the same order, the values of `Sc1ncnc2nc[nH]c12` [MERCAPTOPURINE ANHYDROUS] are 0.54 µg/mL (≈ 3.55 µM), 0.7 µg/mL (≈ 4.6 µM), 0.25 µg/mL (≈ 1.64 µM) and 0.76 µg/mL (≈ 4.99 µM).
In the case of `CC(=O)O[C@H]1C[C@H](C)[C@H]2C[C@H]2C2=C(COC2=O)[C@H]1[C@H](C)CCC=C(C)C` [ACETOXYCRENULIDE], the EC50 (in the test with KB; with P388 [1]; with P388 [2]; in test [3]) was over 10 µg/mL throughout.
